In ChEMBL document CHEMBL1133505, “Synthesis and biological evaluation of ceramide analogues with substituted aromatic rings or an allylic fluoride in the sphingoid moiety” (2000):
Values joined by “and” are separate entries in the source; they are usually repeats but may differ in a detail not shown here. Equal values may be shown once.

Tests used:
Type in all cases: functional, Rattus norvegicus, Hippocampus
[1] = Inability to reverse inhibitory effect of D-threo-1-phenyl-2-decanoylamino-3-morpholino-1-propanol(PDMP) on accelerated axonal growth of hippocampal neurons, number of axonal branch points/ cell at 51 hour (P value)
Summary of the method: (§1)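 Rat (E18 Wistar) hippocampal neurons cultured at low density over glia in serum-free N2 MEM. Treated at 48 h with bFGF 1 ng/mL, PDMP 50 μM final (Hepes stock) and with or without analogue 5 μM from ethanol (≤1% final). Axonal branch points/cell counted by phase contrast after glutaraldehyde fixation at 51 h and normalized to 48 h. Mean ± SEM of three cultures, 50 cells × two cover slips; p values vs bFGF or bFGF+PDMP.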

[2] = Evaluation for reversing the inhibitory effects of Fumonisin B1(FB1) on accelerated axonal growth of hippocampal neurons.
Summary of the method: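 E18 Wistar rat hippocampal neurons, trypsin-dissociated and plated at low density on poly-L-lysine cover slips over a glial monolayer in serum-free N2 MEM. At 48 h: bFGF 1 ng/mL plus FB1 10 μM (Hepes stock) with or without analogue 5 μM (ethanol, ≤1% final). At 51 h, fixed in glutaraldehyde and axonal branch points/cell counted by phase contrast. Values normalized to 48 h; mean ± SEM of three cultures, 50 cells per cover slip, two cover slips per treatment; p values reported.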

[3] = Inability to reverse inhibitory effect of D-threo-1-phenyl-2-decanoylamino-3-morpholino-1-propanol(PDMP) on accelerated axonal growth of hippocampal neurons (P value); summary of the method: as §1

CCCCCCC/C=C/[C@@H](F)[C@H](CO)NC(=O)CCCCC
No. of axonal points [1]: 1.12
No. of axonal points [2]: 1.39

CCCCCCC/C=C/[C@H](F)[C@H](CO)NC(=O)CCCCC
No. of axonal points [1]: 1.16
No. of axonal points [2]: 1.29

CCCCCC(=O)N[C@@H](CO)[C@H](O)/C=C/c1ccc(C)cc1
No. of axonal points [2]: 1.46

CCCCCc1ccc(/C=C/[C@@H](O)[C@H](CO)NC(C)=O)cc1
No. of axonal points [2]: 1.67

CCCCCC(=O)N[C@@H](CO)[C@H](O)/C=C/c1ccc(F)cc1
No. of axonal points [2]: 1.5

CCCCCCCCCCCCC/C=C/[C@@H](O)[C@H](CO)NC(=O)CCCCCNc1ccc([N+](=O)[O-])c2nonc12
No. of axonal points [1]: 0.86 and 1.08
No. of axonal points [2]: <1.66 and 1.46

CCCCCCCCCCCCC/C=C/[C@H](O)[C@H](CO)NC(=O)CCCCCNc1ccc([N+](=O)[O-])c2nonc12
No. of axonal points [1]: 1.06
No. of axonal points [3]: 0.94
No. of axonal points [2]: <1.01 and <1.06

CCCCCC(=O)N[C@@H](CO)[C@H](O)/C=C/c1ccc(OC)cc1
No. of axonal points [2]: 1.35

CCCCCC(=O)N[C@@H](CO)[C@H](O)/C=C/c1cccs1
No. of axonal points [1]: 1.04
No. of axonal points [2]: 1.38

CCCCCc1ccc(/C=C/[C@@H](O)[C@H](CO)NC(=O)CCC)cc1
No. of axonal points [2]: 1.83

CCCCCC(=O)N[C@@H](CO)[C@H](O)/C=C/c1ccc(CCCCC)cc1
No. of axonal points [2]: 1.54

CCCCCCC/C=C/[C@@H](O)[C@H](CO)NC(=O)CCCCC
No. of axonal points [2]: 1.43

CCCCCCC/C=C/[C@H](O)[C@H](CO)NC(=O)CCCCC
No. of axonal points [2]: 1.11

CCCCCC(=O)N[C@@H](CO)[C@H](O)/C=C/c1ccccc1
No. of axonal points [1]: 0.92
No. of axonal points [2]: 2.09
